Laboratory results: ChEMBL document CHEMBL4043178, “Synthesis and evaluation of analogs of 5'-(((Z)-4-amino-2-butenyl)methylamino)-5'-deoxyadenosine (MDL 73811, or AbeAdo) - An inhibitor of S-adenosylmethionine decarboxylase with antitrypanosomal activity” (Bioorg Med Chem, 2017)

How the values were obtained:
Trypanosoma brucei [1] = test: Antitrypanosomal activity against Trypanosoma brucei Lister 427 bloodstream forms assessed as inhibition of parasite growth incubated for 48 hrs by ATP-bioluminescence cell viability assay; assay type: functional; settings: Lister 427, 48 h
[2] = Inhibition of Trypanosoma brucei AdoMetDC pre-incubated for 30 mins before AdoMet substrate addition by RapidFire-mass spectrometry
Liver [3] = test: Half life in mouse pooled liver microsomes at 1 uM in presence of NADPH by LC/MS/MS method; assay type: ADME, microsome; settings: microsomes, 1 µM
[4] = Inhibition of Trypanosoma brucei AdoMetDC without pre-incubation for 30 mins before AdoMet substrate addition by RapidFire-mass spectrometry
Liver [5] = test: Half life in human pooled liver microsomes at 1 uM in presence of NADPH by LC/MS/MS method; assay type: ADME, microsome; settings: microsomes, 1 µM
MDCK-MDR1 = test: Apparent permeability in MDCK2-MDR1 cells at 3 uM incubated for 1 hr in absence of P-glycoprotein inhibitor GF120918 by LC/MS/MS method; assay type: ADME, cell-based, Canis lupus familiaris; settings: dog, mdck-mdr1, 1 h
Trypanosoma brucei [6] = test: Antitrypanosomal activity against Trypanosoma brucei Lister 427 bloodstream forms assessed as inhibition of parasite growth at 25 uM incubated for 48 hrs by ATP-bioluminescence cell viability assay; assay type: functional; settings: Lister 427, 48 h, read-out: GI
Summary of the method: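 Bloodstream-form Lister 427 cells grown in HMI-19, seeded at 3000 cells/mL; compound added as 100-fold intermediate dilution, final DMSO 0.1%. After 48 h culture, viability read by CellTiter-Glo ATP-bioluminescence. Tested 0.0038–25 µM in 3-fold steps, triplicate; no-cell and DMSO-only controls (0% and 100% viability) per plate; value is percent inhibition at 25 µM.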

Trypanosoma brucei [7] = test: Inhibition of Trypanosoma brucei AdoMetDC at 50 uM without pre-incubation for 30 mins before AdoMet substrate addition by RapidFire-mass spectrometry
Summary of the method: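 Inhibition without pre-incubation: substrate solution (80 µM AdoMet) added to compound before the enzyme solution (50 nM purified T. brucei AdoMetDC/prozyme); buffer Hepes pH 7.7 with 5 mM putrescine. Reaction ran 20 min, stopped with 1 M HCl, then analysed by RapidFire-MS.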

[8] = Inhibition of His-tagged Trypanosoma brucei AdoMetDC expressed in Escherichia coli pre-incubated for 30 mins before AdoMet substrate addition
[9] = tested on: Trypanosoma brucei brucei; test: Antitrypanosomal activity against Trypanosoma brucei brucei; assay type: functional
Trypanosoma brucei [10] = test: Inhibition of Trypanosoma brucei AdoMetDC at 50 uM pre-incubated for 30 mins before AdoMet substrate addition by RapidFire-mass spectrometry
Summary of the method: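 Purified T. brucei AdoMetDC/prozyme complex, 50 nM in the enzyme solution, pre-incubated 30 min with compound in DMSO before adding the substrate solution (80 µM AdoMet); Hepes pH 7.7, NaCl, 5 mM putrescine. Reaction 20 min, quenched with 1 M HCl; substrate and product quantified by RapidFire-MS.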

Compound: CCC(=O)NC/C=C\CN(C)C[C@H]1O[C@@H](n2cnc3c(N)ncnc32)[C@H](O)[C@@H]1O
- EC50 (Trypanosoma brucei [1]): > 25 µM
- IC50 [2]: 25 µM
- t1/2 (Liver [3]): > 1.5 h
- IC50 [4]: 19 µM
- t1/2 (Liver [5]): > 1.5 h

Compound: CCCCCCCCC(=O)Nc1ncnc2c1ncn2[C@@H]1O[C@H](CN(C)C/C=C\CN)[C@H]2OC(C)(C)O[C@H]21
- EC50 (Trypanosoma brucei [1]): 0.16 µM
- IC50 [2]: 0.85 µM
- t1/2 (Liver [3]): 0.1 h
- Papp (MDCK-MDR1): 1 ×10⁻⁶ cm/s
- IC50 [4]: 48 µM
- t1/2 (Liver [5]): 0.162 h

Compound: Cc1nc2c(N)ncnc2n1[C@@H]1O[C@H](CN(C)C/C=C\CNC(=O)OC(C)C)[C@@H](O)[C@H]1O
- inhibition of growth at 25 µM (Trypanosoma brucei [6]): 35%
- IC50 [2]: > 50 µM
- t1/2 (Liver [3]): > 1.5 h
- IC50 [4]: > 50 µM
- t1/2 (Liver [5]): > 1.5 h

Compound: CN(C/C=C\CN)C[C@H]1O[C@@H](n2cnc3c(N(C)C)ncnc32)[C@H](O)[C@@H]1O
- EC50 (Trypanosoma brucei [1]): 10 µM
- IC50 [2]: 0.81 µM
- t1/2 (Liver [3]): > 1.5 h
- inhibition (Trypanosoma brucei [7]): 37%
- t1/2 (Liver [5]): > 1.5 h

Compound: Cc1nc2c(N)ncnc2n1[C@@H]1O[C@H](CN(C/C=C\CN)CCO)[C@H]2OC(C)(C)O[C@H]21
- EC50 (Trypanosoma brucei [1]): > 25 µM
- IC50 [2]: > 50 µM
- t1/2 (Liver [3]): > 1.5 h
- IC50 [4]: > 50 µM
- t1/2 (Liver [5]): > 1.5 h

Compound: CCCC(=O)NC/C=C\CN(C)C[C@H]1O[C@@H](n2cnc3c(N)ncnc32)[C@H](OC(C)=O)[C@@H]1OC(C)=O
- EC50 (Trypanosoma brucei [1]): > 25 µM
- IC50 [2]: > 50 µM
- t1/2 (Liver [3]): 0.05 h
- IC50 [4]: > 50 µM
- t1/2 (Liver [5]): 0.85 h

Compound: CC(=O)NC/C=C\CN(C)C[C@H]1O[C@@H](n2cnc3c(N)ncnc32)[C@H](OC(C)=O)[C@@H]1OC(C)=O
- EC50 (Trypanosoma brucei [1]): > 25 µM
- IC50 [2]: > 50 µM
- t1/2 (Liver [3]): 0.11 h
- IC50 [4]: > 50 µM
- t1/2 (Liver [5]): > 1.5 h

Compound: CC1(C)O[C@@H]2[C@H](O1)[C@@H](CN(C/C=C\CN)CCF)O[C@H]2n1cnc2c(N)ncnc21
- EC50 (Trypanosoma brucei [1]): > 25 µM
- IC50 [2]: > 50 µM
- t1/2 (Liver [3]): > 1.5 h
- IC50 [4]: > 50 µM
- t1/2 (Liver [5]): > 1.5 h

Compound: CN(C/C=C\CN)C[C@H]1O[C@@H](n2cnc3cncnc32)[C@@H]2OC(C)(C)O[C@@H]21
- EC50 (Trypanosoma brucei [1]): > 25 µM
- IC50 [2]: > 50 µM
- t1/2 (Liver [3]): 0.983 h
- IC50 [4]: > 50 µM
- t1/2 (Liver [5]): > 1.5 h

Compound: CN(C/C=C\CN)C[C@H]1O[C@@H](n2cnc3c(N)ncnc32)[C@H](O)[C@@H]1O
- EC50 (Trypanosoma brucei [1]): 0.01 µM
- IC50 [8]: 0.041 µM
- IC50 [2]: 0.041 µM
- t1/2 (Liver [3]): > 1.5 h
- EC50 [9]: 0.01 µM
- IC50 [4]: 2.4 µM
- t1/2 (Liver [5]): > 1.5 h

Compound: Cc1nc2c(N)ncnc2n1[C@@H]1O[C@H](CN(C)C/C=C\CN)[C@@H](O)[C@H]1O
- EC50 (Trypanosoma brucei [1]): 0.0018 µM
- IC50 [8]: 0.021 µM
- IC50 [2]: 0.021 µM
- t1/2 (Liver [3]): > 1.5 h
- EC50 [9]: 0.0018 µM
- IC50 [4]: 0.23 µM
- t1/2 (Liver [5]): > 1.5 h

Compound: CC(C)Nc1ncnc2c1ncn2[C@@H]1O[C@H](CN(C)C/C=C\CN)[C@@H](O)[C@H]1O
- EC50 (Trypanosoma brucei [1]): 2.5 µM
- IC50 [2]: 0.11 µM
- t1/2 (Liver [3]): > 1.5 h
- IC50 [4]: 7.1 µM
- t1/2 (Liver [5]): > 1.5 h

Compound: CCOc1ncnc2c1ncn2[C@@H]1O[C@H](CN(C)C/C=C\CN)[C@@H](O)[C@H]1O
- EC50 (Trypanosoma brucei [1]): 0.36 µM
- IC50 [2]: 0.6 µM
- t1/2 (Liver [3]): > 1.5 h
- inhibition (Trypanosoma brucei [7]): 33%
- t1/2 (Liver [5]): > 1.5 h

Compound: CCCC(=O)NC/C=C\CN(C)C[C@H]1O[C@@H](n2cnc3c(N)ncnc32)[C@H](O)[C@@H]1O
- EC50 (Trypanosoma brucei [1]): > 25 µM
- IC50 [2]: > 50 µM
- t1/2 (Liver [3]): > 1.5 h
- IC50 [4]: > 50 µM
- t1/2 (Liver [5]): > 1.5 h

Compound: Cc1nc2c(N)ncnc2n1[C@@H]1O[C@H](CN(C)C/C=C\CNC(=O)OCc2ccccc2)[C@@H](O)[C@H]1O
- EC50 (Trypanosoma brucei [1]): 2.6 µM
- inhibition (Trypanosoma brucei [10]): 39%
- t1/2 (Liver [3]): 0.217 h
- inhibition (Trypanosoma brucei [7]): 17%
- t1/2 (Liver [5]): 0.4 h

Compound: CC(=O)NC/C=C\CN(C)C[C@H]1O[C@@H](n2cnc3c(N)ncnc32)[C@H](O)[C@@H]1O
- EC50 (Trypanosoma brucei [1]): > 25 µM
- IC50 [2]: 18 µM
- t1/2 (Liver [3]): > 1.5 h
- IC50 [4]: 13 µM
- t1/2 (Liver [5]): > 1.5 h

Compound: CCOC(=O)NC/C=C\CN(C)C[C@H]1O[C@@H](n2c(C)nc3c(N)ncnc32)[C@H](O)[C@@H]1O
- inhibition (Trypanosoma brucei [10]): 40%
- t1/2 (Liver [3]): > 1.5 h
- inhibition (Trypanosoma brucei [7]): 40%
- t1/2 (Liver [5]): > 1.5 h

Compound: Cc1nc2c(N)ncnc2n1[C@@H]1O[C@H](CN(C/C=C\CNC(=O)OC(C)(C)C)C2CC2)[C@H]2OC(C)(C)O[C@H]21
- EC50 (Trypanosoma brucei [1]): 3 µM
- IC50 [2]: 42 µM
- t1/2 (Liver [3]): < 0.0417 h
- Papp (MDCK-MDR1): 31.2 ×10⁻⁶ cm/s
- IC50 [4]: > 50 µM
- t1/2 (Liver [5]): < 0.0417 h

Compound: Cc1nc2c(N)ncnc2n1[C@@H]1O[C@H](CN(C/C=C\CN)C2CC2)[C@@H](O)[C@H]1O
- EC50 (Trypanosoma brucei [1]): > 3 µM
- IC50 [2]: > 50 µM
- t1/2 (Liver [3]): > 1.5 h
- IC50 [4]: > 50 µM
- t1/2 (Liver [5]): > 1.5 h

Compound: NC/C=C\CN(CCF)C[C@H]1O[C@@H](n2cnc3c(N)ncnc32)[C@H](O)[C@@H]1O
- EC50 (Trypanosoma brucei [1]): > 25 µM
- inhibition (Trypanosoma brucei [10]): 36%
- t1/2 (Liver [3]): > 1.5 h
- IC50 [4]: > 50 µM
- t1/2 (Liver [5]): > 1.5 h

Compound: CCC(=O)NC/C=C\CN(C)C[C@H]1O[C@@H](n2cnc3c(N)ncnc32)[C@H](OC(C)=O)[C@@H]1OC(C)=O
- EC50 (Trypanosoma brucei [1]): > 25 µM
- IC50 [2]: > 50 µM
- t1/2 (Liver [3]): 0.0767 h
- IC50 [4]: > 50 µM
- t1/2 (Liver [5]): 1.25 h

Compound: Cc1nc2c(N)ncnc2n1[C@@H]1O[C@H](CN(C/C=C\CN)C2CC2)[C@H]2OC(C)(C)O[C@H]21
- EC50 (Trypanosoma brucei [1]): > 3 µM
- IC50 [2]: > 50 µM
- t1/2 (Liver [3]): > 1.5 h
- IC50 [4]: > 50 µM
- t1/2 (Liver [5]): > 1.5 h

Compound: CN(C/C=C\CN)C[C@H]1O[C@@H](n2cnc3c(N)ncnc32)[C@@H]2OC(C)(C)O[C@@H]21
- EC50 (Trypanosoma brucei [1]): 0.42 µM
- IC50 [2]: 3 µM
- t1/2 (Liver [3]): > 1.5 h
- inhibition (Trypanosoma brucei [7]): 22%
- t1/2 (Liver [5]): > 1.5 h

Compound: CNc1ncnc2c1ncn2[C@@H]1O[C@H](CN(C)C/C=C\CN)[C@@H](O)[C@H]1O
- EC50 (Trypanosoma brucei [1]): 0.37 µM
- IC50 [2]: 0.17 µM
- t1/2 (Liver [3]): > 1.5 h
- IC50 [4]: 14 µM
- t1/2 (Liver [5]): > 1.5 h

Compound: Cc1nc2c(N)ncnc2n1[C@@H]1O[C@H](CN(C)C/C=C\CNC(=O)OC(C)(C)C)[C@H]2OC(C)(C)O[C@H]21
- EC50 (Trypanosoma brucei [1]): > 25 µM
- IC50 [2]: > 50 µM
- t1/2 (Liver [3]): < 0.0417 h
- Papp (MDCK-MDR1): 5.1 ×10⁻⁶ cm/s
- IC50 [4]: > 50 µM
- t1/2 (Liver [5]): < 0.0417 h

Compound: CNc1ncnc2c1ncn2[C@@H]1O[C@H](CN(C)C/C=C\CN)[C@H]2OC(C)(C)O[C@H]21
- inhibition of growth at 25 µM (Trypanosoma brucei [6]): 37%
- IC50 [2]: 12 µM
- t1/2 (Liver [3]): > 1.5 h
- IC50 [4]: > 50 µM
- t1/2 (Liver [5]): > 1.5 h
